In ChEMBL document CHEMBL1811801, “Structural modifications of quinolone-3-carboxylic acids with anti-HIV activity” (Bioorg Med Chem, 2011) one finds EC50, CC50 and selectivity ratio data, which are given here for twelve compounds.

The subject of the first data set is Human immunodeficiency virus 1. Put plainly: Antiviral activity against HIV1 LAI 3B infected in human C8166 cells assessed as protection against virus-induced cytopathic effect by MTT assay. Format: functional, organism-based. Particulars: Human immunodeficiency virus 1, LAI 3B. Summed up:
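C8166 cells infected with wild-type HIV-1 (LAI strain IIIB); protection from viral cytopathogenicity read by MTT assay. EC50 is the concentration protecting cells against virus-induced cytopathogenicity by 50%. Values are means of at least two separate experiments.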
As to `CCCCCn1cc(C(=O)O)c(=O)c2c(O)c(Cc3cccc(Cl)c3F)ccc21`, the EC50 (commonly the concentration that produces a half-maximal response) was 23.5 µM.
The same measure, in the same setting: to `CCCn1cc(C(=O)O)c(=O)c2c(O)c(Cc3cccc(Cl)c3F)ccc21` belongs 2.79 µM; to `CCCCn1cc(C(=O)O)c(=O)c2c(O)c(Cc3cccc(Cl)c3F)ccc21`, 8.09 µM; to `CC(C)n1cc(C(=O)O)c(=O)c2c(O)c(Cc3cccc(Cl)c3F)ccc21`, 4.44 µM.
On to `CC(C)Cn1cc(C(=O)O)c(=O)c2c(O)c(Cc3cccc(Cl)c3F)ccc21`, for which the concentration for a half-maximal effect (EC50) was 3.47 µM.
Same read-out and setting: to `CCC(C)n1cc(C(=O)O)c(=O)c2c(O)c(Cc3cccc(Cl)c3F)ccc21` (stereo unspecified) belongs 1.83 µM; to `CC(C)(C)n1cc(C(=O)O)c(=O)c2c(O)c(Cc3cccc(Cl)c3F)ccc21`, 4.53 µM.
As to `O=C(O)c1cn(C2CC2)c2ccc(Cc3cccc(Cl)c3F)c(O)c2c1=O`, the EC50 is 2.01 µM.
Still for that read-out and setting: for `O=C(O)c1cn(C2CCCC2)c2ccc(Cc3cccc(Cl)c3F)c(O)c2c1=O` the value was 3.87 µM; for `O=C(O)c1cn(C2CCCCC2)c2ccc(Cc3cccc(Cl)c3F)c(O)c2c1=O`, 2.81 µM.
Same read-out and setting: for `CC(C)[C@@H](CO)n1cc(C(=O)O)c(=O)c2c(O)c(Cc3cccc(Cl)c3F)ccc21` the value was 0.13 µM; for `COc1cc2c(cc1Cc1cccc(Cl)c1F)c(=O)c(C(=O)O)cn2[C@H](CO)C(C)C` [ELVITEGRAVIR], 0.00021 µM.

Test system in a further data set: not listed separately
Put plainly: Cytotoxicity against human C8166 cells by MTT assay. Format: cell-based.
Details: not given
A digest of the protocol: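 Uninfected C8166 cells exposed to compound; viability read by MTT assay. CC50 is the concentration lowering normal uninfected cell viability by 50%. Values are means of at least two separate experiments.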
Background: Tetrazolium assays rely on reduction of a dye to a coloured formazan, in cell work by metabolically active cells.
For the compound `CCCCCn1cc(C(=O)O)c(=O)c2c(O)c(Cc3cccc(Cl)c3F)ccc21`, it took 39.9 µM to reach half-maximal cytotoxicity (CC50).
Same read-out and setting: for `CCCn1cc(C(=O)O)c(=O)c2c(O)c(Cc3cccc(Cl)c3F)ccc21` the value was 24.2 µM; for `CCCCn1cc(C(=O)O)c(=O)c2c(O)c(Cc3cccc(Cl)c3F)ccc21`, 19.9 µM; for `CC(C)n1cc(C(=O)O)c(=O)c2c(O)c(Cc3cccc(Cl)c3F)ccc21`, 26.5 µM.
The same measure, in the same setting: for `CC(C)Cn1cc(C(=O)O)c(=O)c2c(O)c(Cc3cccc(Cl)c3F)ccc21` the value was 19.5 µM.
The same measure, in the same setting: for `CCC(C)n1cc(C(=O)O)c(=O)c2c(O)c(Cc3cccc(Cl)c3F)ccc21` (stereo unspecified) the value was 30.7 µM.
For the compound `CC(C)(C)n1cc(C(=O)O)c(=O)c2c(O)c(Cc3cccc(Cl)c3F)ccc21`, half-maximal cytotoxicity (CC50) was put at 400 µM.
Turning to `O=C(O)c1cn(C2CC2)c2ccc(Cc3cccc(Cl)c3F)c(O)c2c1=O`, half-maximal cytotoxicity (CC50) was put at 39.1 µM.
Same read-out and setting: to `O=C(O)c1cn(C2CCCC2)c2ccc(Cc3cccc(Cl)c3F)c(O)c2c1=O` belongs 12.4 µM.
Turning to `O=C(O)c1cn(C2CCCCC2)c2ccc(Cc3cccc(Cl)c3F)c(O)c2c1=O`, the midpoint of cytotoxicity, the CC50, lay at 17.4 µM.
Still for that read-out and setting: to `CC(C)[C@@H](CO)n1cc(C(=O)O)c(=O)c2c(O)c(Cc3cccc(Cl)c3F)ccc21` belongs 125 µM.
In the case of `COc1cc2c(cc1Cc1cccc(Cl)c1F)c(=O)c(C(=O)O)cn2[C@H](CO)C(C)C` [ELVITEGRAVIR], the cytotoxic concentration (CC50) (usually the concentration at which the toxic effect on the cells reaches its halfway point) worked out at 17.2 µM. This CC50 lies about 7.3-fold lower than the previous one.

Test system in the next data set: not listed separately
Put plainly: Selectivity index, ratio of CC50 for human C8166 cells to EC50 for HIV1 LAI 3B. Format: toxicity, cell-based. As to conditions: read-out: Ratio CC50/EC50.
Take `CCCCCn1cc(C(=O)O)c(=O)c2c(O)c(Cc3cccc(Cl)c3F)ccc21`: the selectivity ratio came out at 1.7.
On the same count and under the same terms, for `CCCn1cc(C(=O)O)c(=O)c2c(O)c(Cc3cccc(Cl)c3F)ccc21` the value was 8.66; for `CCCCn1cc(C(=O)O)c(=O)c2c(O)c(Cc3cccc(Cl)c3F)ccc21`, 2.47; for `CC(C)n1cc(C(=O)O)c(=O)c2c(O)c(Cc3cccc(Cl)c3F)ccc21`, 5.97.
Still for that read-out and setting: for `CC(C)Cn1cc(C(=O)O)c(=O)c2c(O)c(Cc3cccc(Cl)c3F)ccc21` the value was 5.63; for `CCC(C)n1cc(C(=O)O)c(=O)c2c(O)c(Cc3cccc(Cl)c3F)ccc21` (stereo unspecified), 16.8.
On to `CC(C)(C)n1cc(C(=O)O)c(=O)c2c(O)c(Cc3cccc(Cl)c3F)ccc21`, for which the selectivity ratio worked out at 88.3.
Same read-out and setting: for `O=C(O)c1cn(C2CC2)c2ccc(Cc3cccc(Cl)c3F)c(O)c2c1=O` the value was 19.5; for `O=C(O)c1cn(C2CCCC2)c2ccc(Cc3cccc(Cl)c3F)c(O)c2c1=O`, 3.21.
On the same count and under the same terms, to `O=C(O)c1cn(C2CCCCC2)c2ccc(Cc3cccc(Cl)c3F)c(O)c2c1=O` belongs 6.18; to `CC(C)[C@@H](CO)n1cc(C(=O)O)c(=O)c2c(O)c(Cc3cccc(Cl)c3F)ccc21`, 962; to `COc1cc2c(cc1Cc1cccc(Cl)c1F)c(=O)c(C(=O)O)cn2[C@H](CO)C(C)C` [ELVITEGRAVIR], 81900.
